Bioassay records as filed in PubChem.
This is a sample that favours compounds with a hit; in the whole collection about 2.1% have one here.
GRK2 inh: blocks RNA aptamer binding to human GRK2; P25098; bead flow cytometry, FAM-aptamer displacement from GRK2; inhibition of aptamer binding, % at 10 µM; actives 0.59% (n = 330,000); AID 488847;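 active = inhibition of aptamer binding above 40%, roughly 3 SD of noise, on plates passing a quality check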;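 note: median bead fluorescence of bound FAM aptamer so fluorescent compounds give negative values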
DNMT1 inh: inhibitors of human DNMT1 | P26358 | DNMT1 molecular beacon, Hinp1I cleavage, fluorescence | inhibition (reported as % activation of signal), % at 10 µM | actives 0.83% (n = 360,000); in the data active = inhibition above about 50%
LMPTP inh: blocks human LMPTP phosphatase | P24666 | recombinant LMPTP-A, OMFP fluorogenic substrate, fluorescence intensity | inhibition, % at 20 µM | actives 0.22% (n = 360,000) | AID 651560;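 active = compounds that cut the enzyme signal by at least half of the control window in the single-dose screen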;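 note: plate controls were DMSO wells with enzyme plus substrate for no effect and substrate without enzyme for full effect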
Target sequence (P24666 whole entry, looked up): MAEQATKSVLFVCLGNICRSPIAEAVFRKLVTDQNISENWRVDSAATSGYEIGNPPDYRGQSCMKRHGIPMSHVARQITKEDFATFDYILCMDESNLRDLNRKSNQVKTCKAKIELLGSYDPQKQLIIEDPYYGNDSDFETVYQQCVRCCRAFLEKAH
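material = LMPTP-A | quantity = 0.625 nM enzyme | reagent = OMFP substrate, 400 µM final | buffer or medium = Bis-Tris pH 6.0, DTT, detergent | detection = endpoint fluorescence intensity from OMFP dephosphorylation | dosing = single 20 µM dose | read-out basis = % inhibition relative to no-enzyme and uninhibited control wells | control set = no-enzyme and uninhibited controls | timing = 50 min at room temperature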
Scp1 inh: inhibitors of human Scp-1 phosphatase; Q9GZU7; Recombinant Scp1, phosphopeptide, malachite green phosphate absorbance; inhibition, % at 20 µM; actives 0.88% (n = 340,000); AID 493091;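 active = inhibition above about 50% at 20 µM, limit read from the data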;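 note: plate controls were DMSO wells with enzyme for no effect and wells lacking enzyme for full effect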
Target sequence (Q9GZU7 76-261 limits assumed): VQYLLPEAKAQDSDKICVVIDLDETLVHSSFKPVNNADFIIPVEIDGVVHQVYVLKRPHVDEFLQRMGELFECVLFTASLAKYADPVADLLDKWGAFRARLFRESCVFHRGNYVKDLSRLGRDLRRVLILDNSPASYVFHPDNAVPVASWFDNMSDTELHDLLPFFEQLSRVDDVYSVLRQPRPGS
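assay system = SCP-1 phosphatase catalytic domain, residues 76-261 | buffer or medium = 50 mM Tris acetate pH 5.5, 0.005% Tween-20, 10 mM MgCl2 | incubation = enzyme reaction 45 min at room temperature, colour 5 min, stabilisation 30 min | signal = Phosphate-binding colour reagent, absorbance read at 630 nm | measure = % inhibition at 20 µM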
STEP block: STEP (human) phosphatase inhibition. P54829. recombinant STEP, OMFP fluorogenic substrate, fluorescence. inhibition, % at 20 µM. actives 0.25% (n = 360,000). AID 588621;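 active = inhibition at 20 µM, scaled per plate between control wells, above about 37%, limit read from the data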;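 note: 0% = DMSO with enzyme and substrate and 100% = substrate only without enzyme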
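System: STEP (striatal-enriched tyrosine phosphatase) enzyme, cell-free; medium: Bis-Tris pH 6.0 buffer with DTT, detergent; dosing: 20 µM, 1% DMSO; times: reaction 20 min, ambient temperature; detection: fluorescence, 480/540 nm; read-out basis: normalized % inhibition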
SUMO1 PPI mod: SUMO1-SIM interaction modulation. inhibition, % at 20 µM. SUMO1 binding to a labelled peptide, TR-FRET, 1 h. AID 602429. actives 0.33% (n = 360,000); in the data active = inhibition above about 37%
Target sequence (P63165 whole entry, looked up): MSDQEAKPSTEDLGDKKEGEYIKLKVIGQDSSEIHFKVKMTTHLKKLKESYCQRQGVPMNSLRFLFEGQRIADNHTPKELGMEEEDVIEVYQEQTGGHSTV
DNMT1 inh conf: DNMT1 inhibition confirmation, single concentration; shares compounds with DNMT1 inh; DNMT1 molecular beacon HinP1I cleavage, fluorescence; inhibition, % at 10 µM; actives 8% (n = 2,300); AID 602385;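 active = average inhibition of at least 30% in the single-concentration confirmation test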
Beacon interf: counter-screen for DNMT1 inhibitors: spectral interference | shares compounds with DNMT1 inh | DNMT1 molecular beacon spectral interference counterscreen, fluorescence 485/520 | activation (fluorescence interference), % at 10 µM | actives 1% (n = 2,300);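 active = activation of at least 30% at 10 µM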;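 note: DNMT1 catalytic domain with a HinP1I cleavage step and a FAM/dabcyl DNA beacon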
The depositor's hits bear a star.

Screening CCCCN(C(=O)c1c(-c2ccccc2)noc1C)c1c(N)n(CCC)c(=O)[nH]c1=O returned GRK2 inh 0.0, DNMT1 inh 5.6, LMPTP inh -0.1, Scp1 inh -5.0, STEP block -1.5 and SUMO1 PPI mod -6.1.
For NC(=O)CC(NC(=O)Cc1ccc(Cl)cc1)c1ccc(N2CCC(Cc3ccccc3)CC2)c([N+](=O)[O-])c1 (stereo not drawn) the results were GRK2 inh 0.0, DNMT1 inh 71.2*, LMPTP inh 1.2, Scp1 inh -0.2, STEP block -0.7, SUMO1 PPI mod -4.5, DNMT1 inh conf 1.3 and Beacon interf 2.2.
Screening O=C(c1cc(-c2cccc(Cl)c2)nc2ccccc12)N1CCN(c2ccccn2)CC1 returned GRK2 inh 0.0, DNMT1 inh -1.8, LMPTP inh 6.2, Scp1 inh 0.0, STEP block 1.4 and SUMO1 PPI mod -2.8.
Screening O=C(Cc1ccccc1)Nc1cccc(N2CCCC2)c1 returned GRK2 inh 0.0, DNMT1 inh 78.3*, LMPTP inh 16.5, Scp1 inh -10.9, STEP block -0.7, SUMO1 PPI mod -0.4, DNMT1 inh conf 1.4 and Beacon interf 2.5.
Screening O=C(CSc1ncn(-c2ccccc2)n1)Nc1nc2ccccc2s1 returned GRK2 inh 0.0, DNMT1 inh -4.0, LMPTP inh 0.2, Scp1 inh 3.1, STEP block -4.3 and SUMO1 PPI mod 0.9.
For O=C(N/N=C/c1ccccc1)c1cc(=O)[nH]c2ccccc12 the results were GRK2 inh 1.0, DNMT1 inh 61.3*, LMPTP inh -1.2, Scp1 inh 4.4, STEP block 0.8, SUMO1 PPI mod -4.5, DNMT1 inh conf 3.5 and Beacon interf 6.7.
Screening Cn1ccsc1=NC(=O)c1ccc([N+](=O)[O-])o1 returned GRK2 inh 22.0, DNMT1 inh 59.4*, LMPTP inh 2.1, Scp1 inh 65.0*, STEP block 35.9, SUMO1 PPI mod -19.4, DNMT1 inh conf 3.4 and Beacon interf 0.4.
`Nc1nonc1-n1nnc(C(=O)N/N=C/c2ccc(O)cc2)c1CN1CCCCCC1` gave GRK2 inh 6.0, DNMT1 inh 5.3, LMPTP inh -0.1, Scp1 inh -4.2, STEP block -0.7 and SUMO1 PPI mod -1.9.
O=C(Nc1ccc(N2CCN(c3ccc(C(F)(F)F)cn3)CC2)nc1)c1cccs1 was read as GRK2 inh 3.0, DNMT1 inh 51.8*, LMPTP inh 2.9, Scp1 inh -7.2, STEP block 0.9, SUMO1 PPI mod 9.6, DNMT1 inh conf 2.7 and Beacon interf 3.4.
Screening COc1ccc(CN(C)C[C@H]2OCCCC[C@@H](C)Oc3ccc(NC(=O)c4ccccc4)cc3C(=O)N([C@H](C)CO)C[C@@H]2C)cc1 returned DNMT1 inh 5.5, LMPTP inh -2.1, STEP block -2.9 and SUMO1 PPI mod 1.9.
`CN(C)S(=O)(=O)n1cnc(-c2ccccc2)c1-c1ccccc1` gave GRK2 inh 2.0, DNMT1 inh 0.2, LMPTP inh 0.5, Scp1 inh 0.3, STEP block -2.4 and SUMO1 PPI mod 0.3.
Screening Cc1cc(C)cc(-n2c3nc4ccccc4nc3c3c(=O)n(Cc4ccco4)cnc32)c1 returned GRK2 inh 5.0, DNMT1 inh 98.1*, LMPTP inh 56.3*, Scp1 inh 4.6, STEP block 2.0, SUMO1 PPI mod -0.2, DNMT1 inh conf -0.1 and Beacon interf -3.8.
Screening O=C(N/N=C/c1cc(Cl)cc([N+](=O)[O-])c1O)NC12CC3CC(CC(C3)C1)C2 returned GRK2 inh 3.0, DNMT1 inh 71.6*, LMPTP inh 78.2*, Scp1 inh 23.2, STEP block 7.7, SUMO1 PPI mod -1.2, DNMT1 inh conf 6.8 and Beacon interf -4.7.
For O=C(Nc1ccc2oc(-c3cccc4ccccc34)nc2c1)c1ncn[nH]1 the results were GRK2 inh 1.0, DNMT1 inh 66.5*, LMPTP inh -0.1, Scp1 inh -2.2, STEP block 4.9, SUMO1 PPI mod 8.3, DNMT1 inh conf 2.6 and Beacon interf -1.7.
Screening Cc1ccc(N=Nc2c(N)nn3c(N)c(C#N)c(C)nc23)cc1 returned GRK2 inh 0.0, DNMT1 inh 78.8*, LMPTP inh 9.0, Scp1 inh 3.3, STEP block 11.7, SUMO1 PPI mod -23.6, DNMT1 inh conf 12.9 and Beacon interf 4.5.
For CC1(O)CC2CC1C(C(=O)O)C2C(=O)O (stereo not drawn) the results were DNMT1 inh 14.8, LMPTP inh -0.4, Scp1 inh 4.7, STEP block -1.3 and SUMO1 PPI mod 3.4.
For Cc1c(C(=O)OCC(=O)N2CC(=O)Nc3ccccc32)oc2ccc(Br)cc12 the results were GRK2 inh 2.0, DNMT1 inh 51.2*, LMPTP inh 1.0, Scp1 inh -6.1, STEP block 4.8, SUMO1 PPI mod -1.1, DNMT1 inh conf 1.0 and Beacon interf 1.5.
For CCc1nnc(NC(=O)c2oc3cc(C)c(C)cc3c2C)s1 the results were GRK2 inh 2.0, DNMT1 inh 52.6*, LMPTP inh -1.1, Scp1 inh -2.0, STEP block 1.4, SUMO1 PPI mod -2.7, DNMT1 inh conf 0.9 and Beacon interf -1.1.
For CCOc1cccc(C(=O)NC(=S)Nc2ccc(N3CCCC3)cc2)c1 the results were GRK2 inh 0.0, DNMT1 inh 71.7*, LMPTP inh 5.0, Scp1 inh 6.8, STEP block 11.0, SUMO1 PPI mod -7.1, DNMT1 inh conf 1.4 and Beacon interf 1.6.
`C/C(=N\N=C(N)N)c1ccc(C)c(C)c1` gave GRK2 inh 0.0, DNMT1 inh -0.6, LMPTP inh -0.1, Scp1 inh -2.0, STEP block 5.9 and SUMO1 PPI mod 2.3.
`COc1cccc(-c2ccc3c(c2)O[C@@H](CN(C)C(=O)C2CCOCC2)[C@H](C)CN([C@H](C)CO)S3(=O)=O)c1` gave DNMT1 inh -3.6, LMPTP inh -1.5, STEP block -2.1 and SUMO1 PPI mod 2.1.
Screening O=C(NCc1cccnc1)c1cccc(S(=O)(=O)N2CCCC2)c1 returned GRK2 inh 0.0, DNMT1 inh 3.7, LMPTP inh -0.9, Scp1 inh -4.7, STEP block -0.8 and SUMO1 PPI mod -0.5.
`c1ccc(OCCCCn2cnc3ccccc32)cc1` gave GRK2 inh 1.0, DNMT1 inh 73.7*, LMPTP inh 0.2, Scp1 inh 1.1, STEP block 2.6, SUMO1 PPI mod -0.8, DNMT1 inh conf 2.5 and Beacon interf 4.9.
